{"source": "ChEMBL document CHEMBL4041479", "about": "“Piperlongumine (piplartine) and analogues: Antiproliferative microtubule-destabilising agents” (Eur J Med Chem, 2017)", "key": {"MCF7 [1]": {"tested_on": "MCF7", "experiment": "Induction of reactive oxygen species generation in human MCF7 cells assessed as decrease in cell viability at 10 uM in presence of N-acetyl cysteine after 48 hrs by alamarBlue assay", "type": "functional, cell-based", "outline": "(§1)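 MCF-7 cells were seeded at 2.5×10^4 cells/mL and left to adhere. They were pre-treated 1 h with N-acetyl cysteine (1 mM) or Trolox (100 μM), then exposed to test agents for 48 h. Viability was measured by alamarBlue fluorescence as % of ethanol vehicle control. Mean of three independent experiments.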"}, "Homo sapiens [2]": {"organism": "Homo sapiens", "experiment": "Induction of tubulin depolymerization in human MCF7 cells at 1 uM after 4 hrs by Western blot method", "type": "cell-based", "outline": "(§2)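 MCF-7 (1×10^6/well) or Jurkat cells were treated for 4 h with 1–20 μM or 0.1% ethanol. Cells were lysed in microtubule-preserving buffer (0.1 M PIPES pH 6.9, 2 M glycerol, 5 mM MgCl2, 2 mM EGTA, 0.5% Triton X-100, 4 μM paclitaxel) and centrifuged at 20,000g for 45 min. Soluble (supernatant) and polymer (pellet) fractions, 30 μg protein each, were immunoblotted for α-tubulin with a GAPDH loading control. Three experiments.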"}, "Homo sapiens [3]": {"organism": "Homo sapiens", "experiment": "Induction of tubulin depolymerization in human Jurkat cells at 1 uM after 4 hrs by Western blot method", "type": "cell-based", "outline": "as §2"}, "MCF7 [4]": {"tested_on": "MCF7", "experiment": "Induction of reactive oxygen species generation in human MCF7 cells assessed as decrease in cell viability at 0.1 to 10 uM in presence of N-acetyl cysteine after 48 hrs by alamarBlue assay", "type": "functional, cell-based", "outline": "as §1"}, "Homo sapiens [5]": {"organism": "Homo sapiens", "experiment": "Binding affinity to colchicine-binding site of beta tubulin in human MCF7 cells assessed as inhibition of formation of protein-N,N'-Ethylene-bis(iodoacetamide) adduct at 10 uM after 2 hrs by Western blot method", "type": "cell-based", "outline": "(§3)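 MCF-7 or HT-29 cells were exposed to test agent or ethanol vehicle (0.1% v/v) for 2 h, with MCF-7 seeded at 1×10^6 cells/well overnight beforehand. Selected samples then received N,N'-ethylene-bis(iodoacetamide) for a further 1.5 h. Cells were washed in cold PBS, lysed in Laemmli buffer and run on SDS-PAGE. Three independent experiments.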"}, "Homo sapiens [6]": {"organism": "Homo sapiens", "experiment": "Disruption of microtubule network in human MCF7 cells at 100 nM after 16 hrs by immunofluorescence analysis", "type": "cell-based", "outline": "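MCF-7 cells were seeded at 1×10^5 cells/mL on chamber slides and treated for 16 h (vehicle 1% ethanol). Cells were fixed 20 min in 4% paraformaldehyde, permeabilised in 0.5% Triton X-100 and blocked in 5% BSA/PBST. Staining used anti-α-tubulin–FITC (DM1A) for 2 h at rt, then Alexa Fluor 488 for 1 h, with DAPI counterstain. Imaging was by confocal microscopy; three independent experiments.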"}, "Homo sapiens [7]": {"organism": "Homo sapiens", "experiment": "Binding affinity to colchicine-binding site of beta tubulin in human HT-29 cells assessed as inhibition of formation of protein-N,N'-Ethylene-bis(iodoacetamide) adduct at 10 uM after 2 hrs by Western blot method", "type": "cell-based", "outline": "as §3"}, "MCF7 [8]": {"tested_on": "MCF7", "experiment": "Induction of reactive oxygen species generation in human MCF7 cells assessed as decrease in cell viability at 100 nM in presence of N-acetyl cysteine after 48 hrs by alamarBlue assay", "type": "functional, cell-based", "outline": "as §1"}, "MCF7 [9]": {"tested_on": "MCF7", "experiment": "Induction of reactive oxygen species generation in human MCF7 cells assessed as decrease in cell viability at 1 to 10 uM in presence of N-acetyl cysteine after 48 hrs by alamarBlue assay", "type": "functional, cell-based", "outline": "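MCF-7 cells seeded at 2.5×10^4 cells/mL, left overnight to adhere. After 23 h, pre-treated 1 hr with NAC (1 mM; 100 mM stock in sterile water), then compound for 48 h at 37 °C in 5% CO₂. alamarBlue added 5 h before endpoint, fluorescence ex 544/em 590 nm, blank subtracted. Viability as % of ethanol vehicle control, mean of three independent experiments.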"}}, "note": "Calls of active or inactive are those of the source. No cut-off for these calls is given here."}
{"smiles": "COc1cc(C(=O)/C=C/c2ccc(N(C)C)cc2)cc(OC)c1OC", "values": [{"measurement": "Activity", "setting": "MCF7 [1]", "value": "inactive"}]}
{"smiles": "CC(=O)O[C@H]1C(=O)[C@@]2(C)[C@H]([C@H](OC(=O)c3ccccc3)[C@]3(O)C[C@H](OC(=O)[C@H](O)[C@@H](NC(=O)c4ccccc4)c4ccccc4)C(C)=C1C3(C)C)[C@]1(OC(C)=O)CO[C@@H]1C[C@@H]2O", "values": [{"measurement": "Activity", "setting": "Homo sapiens [2]", "value": "inactive"}, {"measurement": "Activity", "setting": "Homo sapiens [3]", "value": "inactive"}]}
{"smiles": "COc1ccc(/C=C\\c2cc(OC)c(OC)c(OC)c2)cc1O", "values": [{"measurement": "Activity", "setting": "MCF7 [4]", "value": "inactive"}, {"measurement": "inhibition", "setting": "Homo sapiens [5]", "value": "Active"}, {"measurement": "Activity", "setting": "Homo sapiens [6]", "value": "Active"}, {"measurement": "inhibition", "setting": "Homo sapiens [7]", "value": "Active"}, {"measurement": "Activity", "setting": "MCF7 [8]", "value": "inactive"}]}
{"smiles": "COc1cc2c(c(OC)c1OC)-c1ccc(OC)c(=O)cc1[C@@H](NC(C)=O)CC2", "values": [{"measurement": "Activity", "setting": "MCF7 [9]", "value": "inactive"}]}
{"smiles": "COC(=O)Nc1nc2cc(C(=O)c3cccs3)ccc2[nH]1", "values": [{"measurement": "Activity", "setting": "Homo sapiens [2]", "value": "Active"}, {"measurement": "Activity", "setting": "Homo sapiens [3]", "value": "Active"}]}
